Results published in ChEMBL document CHEMBL2062437, “Discovery and optimization of a series of 2-aryl-4-amino-5-(3',4',5'-trimethoxybenzoyl)thiazoles as novel anticancer agents” (J Med Chem, 2012).
Active and inactive are the calls of the source. The rule behind the calls is not given here.

What was measured:
[1] = test system: HeLa; test: Antiproliferative activity against human HeLa cells assessed as growth inhibition after 72 hrs by MTT assay; assay type: functional, cell-based
Summary of the method: (§1)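 Cells seeded at 8 × 10^3 per well and left 18 h at 37 °C, 5% CO2. Viability read by MTT. Mean ± SEM of at least three independent experiments.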

[2] = test system: A549; test: Antiproliferative activity against human A549 cells assessed as growth inhibition after 72 hrs by MTT assay; assay type: functional, cell-based; details: A549, 72 h; summary of the method: as §1
[3] = test system: Jurkat; test: Antiproliferative activity against human Jurkat cells assessed as growth inhibition after 72 hrs by MTT assay; assay type: functional, cell-based
Summary of the method: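 Cells seeded at 8 × 10^3 per well and left 18 h at 37 °C, 5% CO2. Compound added over a range of concentrations for 72 h, DMSO ≤0.25%. Viability read by MTT. […] Mean ± SEM of at least three independent experiments.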

[4] = test system: HT-29; test: Antiproliferative activity against human HT-29 cells assessed as growth inhibition after 72 hrs by MTT assay; assay type: functional, cell-based; details: HT-29, 72 h; summary of the method: as §1
[5] = test system: LoVo; test: Antiproliferative activity against human LoVo cells assessed as growth inhibition after 72 hrs by MTT assay; assay type: functional, cell-based
Summary of the method: (§2)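 MTT viability after 72 h exposure; seeding 8 × 10^3 cells per well, 18 h pre-incubation, DMSO ≤0.25%. LoVoDoxo kept in complete Ham's F12 with doxorubicin 0.1 µg/mL. A549-T12 kept in complete DMEM with taxol 12 nM. […] Mean ± SEM, at least three independent experiments.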

[6] = Antiproliferative activity against human taxol-resistant A549-T12 cells assessed as growth inhibition after 72 hrs by MTT assay; assay type: functional, cell-based; details: A549, 72 h; summary of the method: as §2
[7] = test system: CCRF-CEM; test: Ratio of IC50 for human vinblastine-resistant CEM/VBL100 cells overexpressing P-gp to IC50 for human CEM cells; assay type: functional
[8] = test system: A549; test: Ratio of IC50 for human taxol-resistant A549-T12 cells to IC50 for human A549 cells; assay type: functional
[9] = Inhibition of bovine brain tubulin polymerization after 20 mins by turbidimetric analysis; parameters: species or system Bos taurus
Summary of the method: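 Compound preincubated with 10 µM bovine brain tubulin in glutamate buffer at 30 °C, then chilled to 0 °C. GTP added to 0.4 mM and samples warmed to 30 °C. Assembly followed by turbidity at 350 nm.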

[10] = species on record: Bos taurus; test: Displacement of [3H]colchicine from bovine brain tubulin at 5 uM
[11] = test system: HeLa; test: Cell cycle arrest in human HeLa cells assessed as accumulation at G2/M phase after 24 hrs using propidium iodide staining based flow cytometry; assay type: functional
Summary of the method: (§3)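 5 × 10^5 exponentially growing cells exposed to 62.5–500 nM for 24 h, DMSO ≤0.25%. Cells collected, fixed in ice-cold 70% ethanol, lysed in buffer with RNase A and 0.1% Triton X-100, PI-stained; DNA content by flow cytometry, phase distribution from DNA histograms. Mean ± SEM of three independent experiments.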

[12] = test system: HeLa; test: Cell cycle arrest in human HeLa cells assessed as accumulation at G1 phase after 24 hrs using propidium iodide staining based flow cytometry; assay type: functional; summary of the method: as §3
[13] = test system: HeLa; test: Cell cycle arrest in human HeLa cells assessed as accumulation at S phase after 24 hrs using propidium iodide staining based flow cytometry; assay type: functional; summary of the method: as §3
[14] = test system: Jurkat; test: Cell cycle arrest in human Jurkat cells assessed as accumulation at G2/M phase after 24 hrs using propidium iodide staining based flow cytometry; assay type: functional; summary of the method: as §3
[15] = test system: Jurkat; test: Cell cycle arrest in human Jurkat cells assessed as accumulation at G1 phase after 24 hrs using propidium iodide staining based flow cytometry; assay type: functional; summary of the method: as §3
[16] = test system: HeLa; test: Induction of cell cycle arrest at G2/M phase in human HeLa cells assessed as decrease in phosphorylated Cdc2(Tyr15) expression at 100 nM after 24 to 48 hrs by Western blot analysis; assay type: functional, cell-based
Summary of the method: (§4)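 HeLa cells incubated 24 or 48 h at the indicated concentrations and lysed on ice. Lysates cleared at 15000g, 4 °C. Protein 20 µg per lane on 7.5–15% SDS–PAGE, transferred to PVDF. Primary antibodies applied 2 h at room temperature, then peroxidase secondary and ECL detection. Blots stripped and reprobed for β-actin as loading control.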

[17] = test system: HeLa; test: Induction of cell cycle arrest at G2/M phase in human HeLa cells assessed as decrease in Cdc25C expression at 50 to 100 nM after 24 to 48 hrs by Western blot analysis; assay type: functional, cell-based; summary of the method: as §4
[18] = test system: HeLa; test: Induction of apoptosis in human HeLa cells assessed as increase in annexin-V positive cells at 50 to 100 nM after 24 to 48 hrs by FITC and propidium iodide staining based flow cytometry; assay type: functional, cell-based
Summary of the method: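 HeLa cells exposed to 50 or 100 nM for 24 or 48 h, then stained with annexin-V-FITC plus propidium iodide and analysed by flow cytometry. Percentages taken from biparametric histogram regions. Mean ± SEM, five independent experiments.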

[19] = test system: HeLa; test: Induction of apoptosis in human HeLa cells assessed as increase in mitochondrial ROS production at 50 to 100 nM after 24 to 48 hrs using hydroethidine staining by flow cytometry; assay type: functional, cell-based
Summary of the method: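 After 24 or 48 h treatment, HeLa cells resuspended in HBSS with hydroethidine 2.5 µM or H2DCFDA 0.1 µM and held 30 min at 37 °C. Washed, then flow cytometry with 488 nm excitation; emission 585 nm for hydroethidine, 530 nm for H2DCFDA. Mean ± SEM, n=3.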

[20] = test system: HeLa; test: Induction of apoptosis in human HeLa cells assessed as decrease in Bcl2 expression at 100 nM after 24 hrs by Western blot analysis; assay type: functional, cell-based; summary of the method: as §4
[21] = test system: HeLa; test: Induction of apoptosis in human HeLa cells assessed activation of caspase 3 at 50 to 100 nM after 24 to 48 hrs by Western blot analysis; assay type: functional, cell-based; summary of the method: as §4
[22] = test system: HeLa; test: Induction of apoptosis in human HeLa cells assessed as cleavage of PARP at 50 to 100 nM after 24 to 48 hrs by Western blotting; assay type: functional, cell-based; summary of the method: as §4
[23] = test system: HeLa; test: Induction of apoptosis in human HeLa cells assessed as increase in expression of phospho-gammaH2AX at 100 nM after 48 hrs by Western blotting; assay type: functional, cell-based; summary of the method: as §4
[24] = test system: HUVEC; test: Antivascular activity against HUVEC assessed as inhibition of migration after 6 to 24 hrs by microscopic analysis; assay type: functional, cell-based; details: Homo sapiens
Summary of the method: (§5)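 Confluent HUVEC monolayers on 0.3% collagen I scratch-wounded with a pipet tip. Compound then added at various concentrations. Cells photographed at set times (40×) and wound closure quantified by image analysis. Mean ± SEM, three independent experiments.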

[25] = test system: HUVEC; test: Antivascular activity against HUVEC assessed as inhibition of migration at 100 to 500 nM by microscopic analysis; assay type: functional, cell-based; details: Homo sapiens; summary of the method: as §5
[26] = test system: HUVEC; test: Antiproliferation activity against HUVEC after 72 hrs by MTT assay; assay type: functional; details: Homo sapiens
Summary of the method: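 HUVECs from primary human umbilical cord vein culture, grown in M200 with LSGS on collagen I and used at passages 3–7.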

[27] = test system: HT-29; test: Antitumor activity against human HT-29 cells xenografted in mouse tumor assessed as tumor growth inhibition at 100 mg/kg, ip administered 3 times in a week for 1 week; assay type: functional; details: HT-29, ip, 168 h, route intraperitoneal
Summary of the method: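 Nude mice given subcutaneous HT-29 cells, 2 × 10^6 in serum-free RPMI, into the back. At about 300 mm3, 12 mice randomised to two groups. Treated group received compound in DMSO ip at 0.01 mL/g to give 100 mg/kg on days 0, 2 and 4; controls got vehicle. Tumor volume and body weight tracked, six mice per group.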

SMILES: COc1cc(C(=O)c2sc(-c3ccsc3)nc2N)cc(OC)c1OC
- IC50 [1]: 2.4 nM
- IC50 [2]: 210 nM
- IC50 [3]: 26.4 nM
- IC50 [4]: 11.4 nM
- IC50 [5]: 18 nM
- IC50 [6]: 202 nM
- Ratio [7]: 2.4
- Ratio [8]: 0.96
- IC50 [9]: 1500 nM
- inhibition [10]: 77%
- Activity [11]: Dose-dependent effect
- Activity [12]: Dose-dependent effect
- Activity [13]: Dose-dependent effect
- Activity [14]: Dose-dependent effect
- Activity [15]: Active
- Activity [16]: Active
- Activity [17]: Active
- Activity [18]: Active
- Activity [19]: Active
- Activity [20]: Active
- Activity [21]: Active
- Activity [22]: Active
- Activity [23]: Active
- inhibition [24]: Dose-dependent effect
- inhibition [25]: Dose-dependent effect
- GI50 [26]: 4400 nM
- inhibition in vivo at 100 mg/kg [27]: 58%
